In assay [1] the test system is NCI/ADR-RES. The assay is described as follows: Cytotoxicity against multidrug-resistance human MCF7/ADR cells after 48 hrs by MTT assay. In kind it is functional, cell-based. The procedure, abridged:
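MCF-7/ADR cells grown in DMEM with 10% FBS, trypsinized, seeded at 4.5 × 10^4 cells/mL and held 24 h at 37 °C, 5% CO2. Compounds added in DMSO over 400 to 1 μg/mL. MTT read-out after 48 h exposure. Triplicate.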

The subject of assay [2] is NCI/ADR-RES. The assay is described as follows: Reversal fold, ratio of IC50 for doxorubicin alone to IC50 for doxorubicin in presence of compound in human MCF7/ADR cells after 48 hrs by MTT assay. It is filed as functional. The procedure, abridged:
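MCF-7/ADR cells seeded at 4.5 × 10^3 per well. Doxorubicin serially diluted 0.008–25 μg/mL, with or without 5 μg/mL sample; verapamil 5 μg/mL as positive control. MTT after 48 h. Doxorubicin IC50 computed relative to untreated cells (100%). RF = IC50 doxorubicin alone / IC50 with sample. Triplicate.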

The structures appear in SMILES notation. Calls of active or inactive are those of the source. No cut-off for these calls is given here.

Consider `CCCCCCCCCC(=O)O[C@H]1[C@H](O[C@@H]2[C@H]3OC(=O)CCCCCCCCC[C@H](CCCCC)O[C@@H]4O[C@H](C)[C@H](O)[C@H](O)[C@H]4O[C@H](O[C@H]2C)[C@@H]3O)O[C@@H](C)[C@H](O[C@@H]2O[C@@H](C)[C@H](OC(=O)[C@@H](C)CC)[C@@H](OC(=O)/C=C/c3ccccc3)[C@H]2O)[C@H]1O[C@@H]1O[C@@H](C)[C@H](O)[C@@H](O)[C@H]1O` [PESCAPREIN XXIII], for which, in the assay with NCI/ADR-RES [1], the result was inactive. In the assay with NCI/ADR-RES [2], the “Ratio IC50” value is 2.9. Turning to `CCCCCCCCCC(=O)O[C@H]1[C@H](O[C@@H]2[C@H]3OC(=O)CCCCCCCCC[C@H](CCCCC)O[C@@H]4O[C@H](C)[C@H](O)[C@H](O)[C@H]4O[C@H](O[C@H]2C)[C@@H]3O)O[C@@H](C)[C@H](O[C@@H]2O[C@@H](C)[C@H](OC(=O)[C@@H](C)CC)[C@@H](O)[C@H]2OC(=O)/C=C/c2ccccc2)[C@H]1O[C@@H]1O[C@@H](C)[C@H](O)[C@@H](O)[C@H]1O` [PESCAPREIN XXIV], the result in the assay on NCI/ADR-RES [1] was inactive. The “Ratio IC50” value in the assay on NCI/ADR-RES [2] is given as 1.8.

For `CCCCCC(=O)O[C@H]1[C@H](O[C@@H]2[C@@H](O)[C@H]3OC(=O)CCCCCCCCC[C@H](CCCCC)O[C@@H]4O[C@H](C)[C@H](O)[C@H](O)[C@H]4O[C@@H]3O[C@H]2C)O[C@@H](C)[C@H](O[C@@H]2O[C@@H](C)[C@H](OC(=O)[C@@H](C)CC)[C@@H](OC(=O)/C=C/c3ccccc3)[C@H]2O)[C@H]1O[C@@H]1O[C@@H](C)[C@H](O)[C@@H](O)[C@H]1O` [PESCAPREIN XXIX], the outcome in the assay with NCI/ADR-RES [1] was inactive. Further, the “Ratio IC50” value in the assay with NCI/ADR-RES [2] was 3.2. As for `CCCCCCCCCCCC(=O)O[C@H]1[C@H](O[C@@H]2[C@H]3OC(=O)CCCCCCCCC[C@H](CCCCC)O[C@@H]4O[C@H](C)[C@H](O)[C@H](O)[C@H]4O[C@H](O[C@H]2C)[C@@H]3O)O[C@@H](C)[C@H](O[C@@H]2O[C@@H](C)[C@H](OC(=O)[C@@H](C)CC)[C@@H](O)[C@H]2OC(=O)/C=C/c2ccccc2)[C@H]1O[C@@H]1O[C@@H](C)[C@H](O)[C@@H](O)[C@H]1O` [PESCAPREIN XXI], the outcome in the assay on NCI/ADR-RES [1] was inactive. The “Ratio IC50” value with NCI/ADR-RES [2] is 1.5.

For `CCCCCCCC(=O)O[C@H]1[C@H](O[C@@H]2[C@H]3OC(=O)CCCCCCCCC[C@H](CCCCC)O[C@@H]4O[C@H](C)[C@H](O)[C@H](O)[C@H]4O[C@H](O[C@H]2C)[C@@H]3O)O[C@@H](C)[C@H](O[C@@H]2O[C@@H](C)[C@H](OC(=O)[C@@H](C)CC)[C@@H](OC(=O)/C=C/c3ccccc3)[C@H]2O)[C@H]1O[C@@H]1O[C@@H](C)[C@H](O)[C@@H](O)[C@H]1O` [PESCAPREIN XXVIII], the result with NCI/ADR-RES [1] was inactive. In addition, the “Ratio IC50” value in the assay on NCI/ADR-RES [2] worked out at 2.3. `CCCCC[C@H]1CCCCCCCCCC(=O)O[C@H]2[C@@H](O)[C@H](O[C@H]3[C@H](O1)O[C@H](C)[C@H](O)[C@@H]3O)O[C@@H](C)[C@@H]2O[C@@H]1O[C@@H](C)[C@H](O[C@@H]2O[C@@H](C)[C@H](OC(=O)[C@@H](C)CC)[C@@H](OC(=O)/C=C/c3ccccc3)[C@H]2O)[C@@H](O[C@@H]2O[C@@H](C)[C@H](O)[C@@H](O)[C@H]2O)[C@H]1OC(=O)[C@@H](C)CC` [PESCAPREIN XXVII]: the outcome with NCI/ADR-RES [1] was inactive. Moreover, in the assay with NCI/ADR-RES [2], the “Ratio IC50” value is recorded as 1.9. Consider `CCCCCCCCCC(=O)O[C@H]1[C@H](O[C@@H]2[C@H]3OC(=O)CCCCCCCCC[C@H](CCCCC)O[C@@H]4O[C@H](C)[C@H](O)[C@H](O)[C@H]4O[C@H](O[C@H]2C)[C@@H]3O)O[C@@H](C)[C@H](O[C@@H]2O[C@@H](C)[C@H](OC(=O)C(C)C)[C@@H](OC(=O)/C=C/c3ccccc3)[C@H]2O)[C@H]1O[C@@H]1O[C@@H](C)[C@H](O)[C@@H](O)[C@H]1O` [PESCAPREIN XXVI], for which, in the assay with NCI/ADR-RES [1], the result was inactive. Further, the “Ratio IC50” value in the assay on NCI/ADR-RES [2] is given as 3.7.

Consider `CCCCCCCCCCCC(=O)O[C@H]1[C@H](O[C@@H]2[C@H]3OC(=O)CCCCCCCCC[C@H](CCCCC)O[C@@H]4O[C@H](C)[C@H](O)[C@H](O)[C@H]4O[C@H](O[C@H]2C)[C@@H]3O)O[C@@H](C)[C@H](O[C@@H]2O[C@@H](C)[C@H](OC(=O)C(C)C)[C@@H](OC(=O)/C=C/c3ccccc3)[C@H]2O)[C@H]1O[C@@H]1O[C@@H](C)[C@H](O)[C@@H](O)[C@H]1O` [PESCAPREIN XXV], for which the outcome in the assay on NCI/ADR-RES [1] was inactive. The “Ratio IC50” value in the assay on NCI/ADR-RES [2] is 2.1. `CCCCCCCCCC(=O)O[C@H]1[C@H](O[C@@H]2[C@@H](O)[C@H]3OC(=O)CCCCCCCCC[C@H](CCCCC)O[C@@H]4O[C@H](C)[C@H](O)[C@H](O)[C@H]4O[C@@H]3O[C@H]2C)O[C@@H](C)[C@H](O[C@@H]2O[C@@H](C)[C@H](O)[C@@H](OC(=O)[C@@H](C)CC)[C@H]2O)[C@H]1O[C@@H]1O[C@@H](C)[C@H](O)[C@@H](O)[C@H]1O` [PESCAPREIN XXX]: the result with NCI/ADR-RES [1] was inactive. Moreover, the “Ratio IC50” value in the assay with NCI/ADR-RES [2] came out at 2.3.

On to `COc1ccc(CCN(C)CCCC(C#N)(c2ccc(OC)c(OC)c2)C(C)C)cc1OC` (centres undefined) [VERAPAMIL], for which the “Ratio IC50” value with NCI/ADR-RES [2] is 21.
